# SUMO Mot1 rescue – inhibitors of SUMOylation pathway: yeast Mot1-301 growth rescue; S. cerevisiae Mot1-301 growth rescue, ATP luminescence, 38.5C; percent above DMSO median, 100 means doubled; growth rescue, % at 18.8 µM; 320,000 tested, 1% active; AID 2716;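 active means every valid replicate shows activation above 250% relative to neutral control wells; inactive means the rest, any valid replicate at or below 250%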;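 further: OY570 slx delta 5 strain wells were the positive control but not used for scaling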
# CR mimetic SO – yeast age-related superoxide inhibition as caloric restriction mimetic | superoxide response (% of plate mean), % at 10 µM | S. cerevisiae aged cells, superoxide DHE fluorescence; hits give low values | 330,000 tested, 0.18% active;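 active means superoxide response under a set limit, about three screen SD below normal, cut at about 65% in these data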;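 further: yeast aged for seven days with compound at 30 °C before DHE staining; 100% = average MFI of all compound-treated wells on the plate with controls excluded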
# Cneo AK release – causes C. neoformans cell lysis; adenylate kinase release luminescence, 4 h; normalised: neutral wells 0, clomiphene wells 100; lysis activity, % at 15 µM; 360,000 tested, 0.2% active; AID 651654;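 active means mean lysis activity across replicates of at least 80%, whatever share of replicates individually reach that level; inactive means mean lysis activity below 80%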
#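 Schedule: static 4 h at 37 °C with compound, 1 h detection; system: C. neoformans cells; benchmarks: Clomiphene as positive control; buffer or medium: fresh YPD medium; measure: luminescence rise reflecting yeast cell lysis; measured by: luminescent adenylate kinase detection reagent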
# PglD DTNB – inhibitors of Campylobacter jejuni PglD acetyltransferase. purified PglD enzyme, DTNB colorimetric CoA detection. inhibition, % at 12.5 µM. 360,000 tested, 0.098% active; in the data active means inhibition above about 16%, passing the limit was not always enough
# rRNA inh HTS – inhibits bacterial ribosomal RNA function over humanized ribosomes; E. coli WT GFP vs humanized-ribosome RFP mutants, fluorescence, 24 h; hits give low values; DMSO median 0, no signal -100; GFP signal change (wild-type ribosome), % (no concentration beside the values); 350,000 tested, 1.6% active;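 active means significant combined selectivity score with lowered wild-type GFP, culture density cut under 30%, mutant RFP and density less affected; inactive means any of these conditions unmet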
# Numbers without * were called inactive; · = not tested or not shown; ! = repeats disagree. Sampled rows, rich in hits. Any-hit rate of the full collection: about 2.2%.
SMILES,SUMO Mot1 rescue,CR mimetic SO,Cneo AK release,PglD DTNB,rRNA inh HTS
C[C@@H]1CCCCO[C@@H](CN(C)S(=O)(=O)c2ccc(Cl)cc2)[C@H](C)CN([C@H](C)CO)C(=O)c2cc(NC(=O)CCCN(C)C)ccc2O1,·,·,-0.1,-2.0,-0.8
O=C(CN1CCCC1)Nc1cc(C(F)(F)F)ccc1Cl,·,95.5,·,·,5.8
Cc1cc(-c2ccccc2)nc2cc(C(N)=O)nn12,-8.9,108.5,4.5,5.5,·
O=C(CNC(=O)c1ccccc1)NCC(=O)OCc1ccccc1Cl,14.7,109.0,·,·,0.0
O=S(=O)(c1ccccc1)N1CCN=C1SCc1cccc(Cl)c1,·,91.4,·,·,-22.6*
Cc1onc(-c2c(F)cccc2Cl)c1-c1nnc(-c2cccc3ccccc23)o1,16.0,84.4,-2.1,-1.5,9.7
NC(=O)NC(c1ccc(Cl)cc1)c1ccccc1Cl (stereo not given),-0.7,114.0,·,·,-34.7*
Cc1cc(NC(=O)c2cc(-c3ccc(OC(C)C)cc3)nc3ccccc23)no1,311.9*,117.1,-1.1,-0.8,4.3
C[C@@H]1CN([C@@H](C)CO)C(=O)Cc2cc(NC(=O)CCCCCC(=O)Nc3ccccc3N)ccc2O[C@H]1CN(C)S(C)(=O)=O,·,·,3.0,-3.5,2.5
CNC[C@@H]1Oc2cc(-c3ccccc3F)ccc2S(=O)(=O)N([C@H](C)CO)C[C@H]1C,·,·,-5.5,-3.2,3.6
Cc1cc(C(=O)COc2ccc(Cl)cc2Br)c(C)n1C,-15.6,94.0,·,·,-45.5*
CCOC(=O)c1cc(-c2ccc3c(c2)OCCO3)n[nH]1,-11.6,98.8,·,·,-32.3*
COc1ccc(C(=O)Nc2ccc3oc(Cc4ccc(Cl)cc4)nc3c2)cc1OC,-2.1,104.3,-1.4,-1.5,-14.5*
O=C(Nc1ccc(S(=O)(=O)N2CCOCC2)cc1)c1cc(-c2cc(Cl)ccc2O)n[nH]1,-21.6,112.8,·,·,-38.0*
COc1ccc(CCNC(=S)NCCc2c[nH]c3ccccc23)cc1,364.4,102.4,·,·,-33.2*
Cc1ccc(N/C=C(\[N+](=O)[O-])S(=O)(=O)c2ccccc2)cc1,15.1,100.7,·,·,-21.6*
CO[C@H]1CN(C)C(=O)c2cc(NS(=O)(=O)c3ccc(Cl)cc3)ccc2OC[C@@H](C)NC[C@@H]1C,·,·,-2.3,1.2,2.2
Cc1cccc(NC(=S)N(Cc2ccc(Br)cc2)Cc2ccc(C(=O)O)cc2)c1,·,112.9,0.3,4.7,-8.4
O=C(C1CCCO1)N1CCN(C(=S)Nc2ccc(F)c(Cl)c2)CC1 (stereo not given),9.1,99.8,-0.2,8.4,-29.5*
COc1cc(OC)c(N(C)S(=O)(=O)c2cccc(C(=O)NC3=NCCS3)c2)cc1Cl,151.2,106.4,-1.3,1.3,-23.4*
CCOC(=O)c1cc(C)n(-c2ccc(OC)c(OC)c2)c1C,310.2,93.1,0.4,-2.1,·
CCOC(=O)[C@]12Cc3c(cc(OC)c(OC)c3OC)[C@H]1N(CCC(=O)OC)C(=O)c1cc(OC)ccc12,·,·,·,·,-24.2*
COC(=O)CN1C(=S)N(c2ccc(Cl)cc2)C(=O)C1CC(=O)Nc1ccc(F)cc1 (stereo not given),-7.7,104.0,·,·,-24.9*
O=C(NC(=S)Nc1ccc(Br)cc1)C1CCCCC1,1.0,91.6,-2.2,-2.1,3.9
CCN(CC)c1c([N+](=O)[O-])c(=O)n(CC)c2ccccc12,19.6,102.3,-0.4,-8.1,-35.0*
SMILES,SUMO Mot1 rescue,CR mimetic SO,Cneo AK release,PglD DTNB,rRNA inh HTS
COC(=O)c1c(C)[nH]c(C(=O)OCC(=O)c2ccc(C)s2)c1C,12.8,105.8,1.3,-2.8,-19.9*
CCC(CO)Oc1cc(NCc2cccnc2)c2ncn(C(C)C)c2c1 (stereo not given),11.6,110.5,-35.5,-0.2,·
CC(C)(C)NC(=O)CSCc1c(Cl)cccc1Cl,4.9,98.7,·,·,-31.1*
Cc1cccc(S(=O)(=O)NC(=O)C2(C)CCN2C(=O)c2ccccc2CCc2ccccc2)c1 (stereo not given),·,·,0.1,-3.8,-49.9*
CC=Cc1ccc2n(c1=O)C[C@H]1[C@H](CO)[C@@H](C(=O)NC3CCCCC3)N(CCC)[C@@H]21 (mixture of isomers),·,·,·,·,0.4
Cc1ccc(C(=O)Nc2cccc(C(O)c3ccccc3)c2)cc1 (stereo not given),-15.8,99.1,·,·,-32.8*
CC(C)C(NC(=O)/C=C/c1ccc(F)cc1)C(C)C,288.2*,89.9,-0.6,6.5,·
COc1ccccc1C#Cc1ccc2c(c1)O[C@H](CN(C)C(C)=O)[C@H](C)CN([C@@H](C)CO)S2(=O)=O,·,·,103.5*,-3.2,-3.3
CN(c1ccccc1)S(=O)(=O)c1cccc(C(=O)OCC(=O)NCc2ccco2)c1,12.0,115.8,-0.8,1.0,-24.1*
Cc1cccc(C)c1OCC(O)CN1CCN(c2ccccn2)CC1 (stereo not given),·,100.2,·,·,-8.1
CS(=O)(=O)N1CCCCN2[C@H](CO)[C@@H](c3ccc(-c4cccc(C#N)c4)cc3)[C@@H]2C1,·,·,-2.7,-3.1,-4.3
CO[C@@H]1CC[C@@H]2CCN(C)C(=O)[C@H](C)[C@H](OC)CN(C)C(=O)c3cccc(C#N)c3OC[C@@H]1O2,·,·,-22.9,-0.9,-4.4
Cc1ccc(N/N=C/c2cccnc2)cc1,289.2*,120.2,10.0,6.4,·
C[C@@H]1CN([C@@H](C)CO)C(=O)c2cccc(NC(=O)Nc3ccc(F)cc3)c2O[C@H]1CN(C)Cc1ccccc1,·,·,-1.2,2.9,-10.1
C[C@H]1CN([C@@H](C)CO)C(=O)c2cc(NC(=O)C3CC3)ccc2O[C@H]1CN(C)Cc1ccc(C(F)(F)F)cc1,·,·,-4.5,2.7,-1.2
Cc1nn(-c2ccccc2)c(N)c1C(c1ccc(C(C)C)cc1)c1c(C)nn(-c2ccccc2)c1N,408.8*,105.7,-0.9,-5.9,·
CC(=O)c1cccc(S(=O)(=O)N2CCC(c3nc4ccccc4[nH]3)CC2)c1,5.0,97.9,0.7,0.7,2.1
CCC1=NN(C(=O)c2ccc(Br)cc2)C(O)(c2ccc(C)cc2)C1 (stereo not given),80.8,95.8,·,·,-30.2*
Cc1ccc(-c2nc3ccc(Cl)cn3c2Cc2ccccc2C(F)(F)F)cc1,·,·,-3.0,-1.8,-7.3
O=C(c1cc(COc2ccc3ncccc3c2)on1)N1CCCCCC1,3.8,84.3,·,·,·
COc1cc2cc(CCCOC(=O)c3ccc(Br)cc3)oc(=O)c2cc1OC,-28.6,99.4,-0.2,-3.6,-24.7
Cc1ccc(C)c(CSCc2nc3ccccc3[nH]2)c1,-12.3,104.8,-3.5,5.7,-34.4
CCN1CCN(c2c(Cl)cccc2NC(=O)c2ccc([N+](=O)[O-])o2)CC1,119.7,96.4,-6.7,4.3,-17.4*
COc1ccccc1-c1ccc([C@H]2[C@H](C#N)N(C(=O)C3CC3)[C@H]2CO)cc1,·,·,81.0*,4.1,-0.5
Cc1cccc(OCc2nnc(SCC(=O)Nc3nccs3)o2)c1,-16.5,116.8,·,·,-40.6*
